Data as given in ChEMBL document CHEMBL1926577, “Novel 1,3,4-heterodiazole analogues: synthesis and in-vitro antitumor activity” (2012).

Key:
Type in all cases: functional
[1] = system: SK-MEL-28; assay: Growth inhibition of human SK-MEL-28 cells at 10 uM after 48 hrs by coulter counter method; conditions: SK-MEL-28, 48 h, read-out: GI
Summary of the method: (§1)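 NCI 60-cell-line panel, single dose. Compound dissolved first in DMSO, then diluted in phosphate-buffered saline so that every final dilution held under 1% DMSO. Duplicate wells received cells at 6 × 10⁴ cells/ml. Controls held PBS/DMSO at the same dilution. Plates were incubated 48 h at 37 °C under 5% CO₂. Cells were then diluted 10-fold in saline and counted on a Coulter counter, with counts corrected for the dilution. Results are given as percent growth inhibition.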

[2] = system: HL-60(TB); assay: Growth inhibition of human HL-60(TB) cells at 10 uM after 48 hrs by coulter counter method; conditions: HL-60, 48 h, read-out: GI
Summary of the method: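 Single-dose screen on the NCI 60-line panel (leukemia subpanel). Compound is dissolved in DMSO and diluted in PBS, with final DMSO below 1%. Duplicate wells hold 6 × 10⁴ cells/ml at 37 °C, 5% CO₂, for 48 h. Cells are counted by Coulter counter after 10-fold saline dilution. Read-out is percent growth versus PBS/DMSO controls, expressed as % growth inhibition.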

[3] = system: NCI-H322M; assay: Growth inhibition of human NCI-H322M cells at 10 uM after 48 hrs by coulter counter method; conditions: read-out: GI; summary of the method: as §1
[4] = system: ACHN; assay: Growth inhibition of human ACHN cells at 10 uM after 48 hrs by coulter counter method; conditions: read-out: GI; summary of the method: as §1
[5] = system: EKVX; assay: Growth inhibition of human EKVX cells at 10 uM after 48 hrs by coulter counter method; conditions: read-out: GI; summary of the method: as §1
[6] = system: SNB-19; assay: Growth inhibition of human SNB19 cells at 10 uM after 48 hrs by coulter counter method; conditions: SNB-19, 48 h, read-out: GI; summary of the method: as §1
[7] = system: KM12; assay: Growth inhibition of human KM12 cells at 10 uM after 48 hrs by coulter counter method; conditions: KM12, 48 h, read-out: GI; summary of the method: as §1
[8] = system: PC-3; assay: Growth inhibition of human PC3 cells at 10 uM after 48 hrs by coulter counter method; conditions: PC-3, 48 h, read-out: GI; summary of the method: as §1
[9] = system: BT-549; assay: Growth inhibition of human BT549 cells at 10 uM after 48 hrs by coulter counter method; conditions: BT-549, 48 h, read-out: GI; summary of the method: as §1
[10] = system: SF-295; assay: Growth inhibition of human SF295 cells at 10 uM after 48 hrs by coulter counter method; conditions: SF-295, 48 h, read-out: GI; summary of the method: as §1
[11] = system: NCI-H522; assay: Growth inhibition of human NCI-H522 cells at 10 uM after 48 hrs by coulter counter method; conditions: NCI-H522, 48 h, read-out: GI; summary of the method: as §1
[12] = system: CCRF-CEM; assay: Growth inhibition of human CCRF-CEM cells at 10 uM after 48 hrs by coulter counter method; conditions: read-out: GI; summary of the method: as §1
[13] = system: HT-29; assay: Growth inhibition of human HT-29 cells at 10 uM after 48 hrs by coulter counter method; conditions: HT-29, 48 h, read-out: GI; summary of the method: as §1
[14] = system: UO-31; assay: Growth inhibition of human UO31 cells at 10 uM after 48 hrs by coulter counter method; conditions: UO-31, 48 h, read-out: GI; summary of the method: as §1
[15] = system: MDA-MB-435; assay: Growth inhibition of human MDA-MB-435 cells at 10 uM after 48 hrs by coulter counter method; conditions: MDA-MB-435, 48 h, read-out: GI; summary of the method: as §1
[16] = system: A549; assay: Growth inhibition of human A549 cells at 10 uM after 48 hrs by coulter counter method; conditions: A549, 48 h, read-out: GI; summary of the method: as §1
[17] = system: LOX IMVI; assay: Growth inhibition of human LOXIMVI cells at 10 uM after 48 hrs by coulter counter method; conditions: read-out: GI; summary of the method: as §1
[18] = system: TK-10; assay: Growth inhibition of human TK10 cells at 10 uM after 48 hrs by coulter counter method; conditions: TK-10, 48 h, read-out: GI; summary of the method: as §1
[19] = system: IGROV-1; assay: Growth inhibition of human IGROV1 cells at 10 uM after 48 hrs by coulter counter method; conditions: IGROV-1, 48 h, read-out: GI; summary of the method: as §1
[20] = system: CAKI-1; assay: Growth inhibition of human Caki1 cells at 10 uM after 48 hrs by coulter counter method; conditions: CAKI-1, 48 h, read-out: GI; summary of the method: as §1
[21] = system: NCI-H23; assay: Growth inhibition of human NCI-H23 cells at 10 uM after 48 hrs by coulter counter method; conditions: NCI-H23, 48 h, read-out: GI; summary of the method: as §1
[22] = system: MOLT-4; assay: Growth inhibition of human MOLT4 cells at 10 uM after 48 hrs by coulter counter method; conditions: MOLT-4, 48 h, read-out: GI; summary of the method: as §1
[23] = system: NCI/ADR-RES; assay: Growth inhibition of human NCI/ADR-RES cells at 10 uM after 48 hrs by coulter counter method; conditions: read-out: GI; summary of the method: as §1
[24] = system: SR; assay: Growth inhibition of human SR cells at 10 uM after 48 hrs by coulter counter method; conditions: read-out: GI; summary of the method: as §1
[25] = system: SK-MEL-2; assay: Growth inhibition of human SK-MEL-2 cells at 10 uM after 48 hrs by coulter counter method; conditions: SK-MEL-2, 48 h, read-out: GI; summary of the method: as §1
[26] = system: K562; assay: Growth inhibition of human K562 cells at 10 uM after 48 hrs by coulter counter method; conditions: K562, 48 h, read-out: GI; summary of the method: as §1
[27] = system: OVCAR-8; assay: Growth inhibition of human OVCAR8 cells at 10 uM after 48 hrs by coulter counter method; conditions: OVCAR-8, 48 h, read-out: GI; summary of the method: as §1
[28] = system: NCI-H226; assay: Growth inhibition of human NCI-H226 cells at 10 uM after 48 hrs by coulter counter method; conditions: NCI-H226, 48 h, read-out: GI; summary of the method: as §1
[29] = system: HCT-116; assay: Growth inhibition of human HCT116 cells at 10 uM after 48 hrs by coulter counter method; conditions: HCT-116, 48 h, read-out: GI; summary of the method: as §1
[30] = system: UACC-62; assay: Growth inhibition of human UACC62 cells at 10 uM after 48 hrs by coulter counter method; conditions: UACC-62, 48 h, read-out: GI; summary of the method: as §1
[31] = system: U-251; assay: Growth inhibition of human U251 cells at 10 uM after 48 hrs by coulter counter method; conditions: U-251, 48 h, read-out: GI; summary of the method: as §1
[32] = system: 786-0; assay: Growth inhibition of human 786-0 cells at 10 uM after 48 hrs by coulter counter method; conditions: 786-0, 48 h, read-out: GI; summary of the method: as §1
[33] = system: SN12C; assay: Growth inhibition of human SN12C cells at 10 uM after 48 hrs by coulter counter method; conditions: read-out: GI; summary of the method: as §1
[34] = system: HCT-15; assay: Growth inhibition of human HCT15 cells at 10 uM after 48 hrs by coulter counter method; conditions: HCT-15, 48 h, read-out: GI; summary of the method: as §1
[35] = system: RPMI-8226; assay: Growth inhibition of human RPMI8226 cells at 10 uM after 48 hrs by coulter counter method; conditions: RPMI-8226, 48 h, read-out: GI; summary of the method: as §1
[36] = system: SF-268; assay: Growth inhibition of human SF268 cells at 10 uM after 48 hrs by coulter counter method; conditions: SF-268, 48 h, read-out: GI; summary of the method: as §1
[37] = system: SK-MEL-5; assay: Growth inhibition of human SK-MEL-5 cells at 10 uM after 48 hrs by coulter counter method; conditions: SK-MEL-5, 48 h, read-out: GI; summary of the method: as §1
[38] = system: MDA-MB-468; assay: Growth inhibition of human MDA-MB-468 cells at 10 uM after 48 hrs by coulter counter method; conditions: MDA-MB-468, 48 h, read-out: GI; summary of the method: as §1
[39] = system: SNB-75; assay: Growth inhibition of human SNB75 cells at 10 uM after 48 hrs by coulter counter method; conditions: SNB-75, 48 h, read-out: GI; summary of the method: as §1
[40] = system: M14; assay: Growth inhibition of human M14 cells at 10 uM after 48 hrs by coulter counter method; conditions: M14, 48 h, read-out: GI; summary of the method: as §1
[41] = system: UACC-257; assay: Growth inhibition of human UACC257 cells at 10 uM after 48 hrs by coulter counter method; conditions: UACC-257, 48 h, read-out: GI; summary of the method: as §1
[42] = system: Malme-3M; assay: Growth inhibition of human MALME-3M cells at 10 uM after 48 hrs by coulter counter method; conditions: read-out: GI; summary of the method: as §1
[43] = system: A498; assay: Growth inhibition of human A498 cells at 10 uM after 48 hrs by coulter counter method; conditions: A498, 48 h, read-out: GI; summary of the method: as §1
[44] = system: MCF7; assay: Growth inhibition of human MCF7 cells at 10 uM after 48 hrs by coulter counter method; conditions: MCF7, 48 h, read-out: GI; summary of the method: as §1
[45] = system: T47D; assay: Growth inhibition of human T47D cells at 10 uM after 48 hrs by coulter counter method; conditions: read-out: GI; summary of the method: as §1

Measured: inhibition of growth at 10 µM

O=C1N=C2SC(c3ccc(Cl)cc3)=NN2C1=O
12.1%: [44]
12.7%: [26]
10.6%: [22]
19.7%: [11]
15.2%: [2]
11.1%: [24]
12.2%: [9]
< 10%: all other assays above
